For twelve molecules, CC50 and Activity results are on record in ChEMBL document CHEMBL1250529, “Retinobenzaldehydes as proper-trafficking inducers of folding-defective P23H rhodopsin mutant responsible for retinitis pigmentosa” (Bioorg Med Chem, 2010).

Active and inactive are the calls of the source. No cut-off for these calls is given here.

A short description of data set [1]: Cytotoxicity against HEK293 cells by WST-1 assay. The class given is cell-based. The note with it: human. The gist of the method:
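HEK293 cells, poly-Lys-coated wells (1 × 10^4 cells/well), grown 16–20 h, then exposed to compounds in DMEM/5% FBS (0.1% DMSO final) for 20–22 h. WST-1 added, 2 h, A405 read. Viability = treated/vehicle absorbance after background (no-cell wells) subtraction; CC50 derived from dose curves.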
Background: Formazan colour is commonly taken as a measure of viable cells.

The test system of data set [2] is Rhodopsin (Homo sapiens), P08100 [P23H]. The data set can be described thus: Induction of subcellular localization of HA-tagged human rhodopsin P23H mutant on HEK293 cell surface by immunofluorescence microscopy. The class given is cell-based.
In another data set the test system is HEK293. The data set can be described thus: Upregulation of HA-tagged rhodopsin P23H expression in HEK293 cell surface by ELISA. The class given is functional, cell-based. The conditions noted are these: Homo sapiens. The gist of the method:
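HEK293 in poly-lysine-coated wells transfected with HA-tagged human P23H rhodopsin; 2–3 h later compounds in DMEM/5% FBS (0.1% DMSO final) for 20 h. Non-permeabilized cells fixed, blocked, HRP-anti-HA 1.5 h rt, chemiluminescent readout. Background-subtracted signal expressed relative to untreated cells (=1.0); ≥2 independent experiments (n >4).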

For orientation: CC50 means the concentration giving 50% cytotoxicity. As for `CC(C)(C)c1ccc(C(=O)OCc2ccc(C=O)cc2)cc1`, in data set [1], the CC50 amounted to 63 µM.

In the case of `CC1(C)CCC(C)(C)c2cc(C(=O)NCc3ccc(C=O)cc3)ccc21`, the CC50 in data set [1] was determined as 49 µM.

In data set [1], `CC1(C)CCC(C)(C)c2cc(C(=O)OCc3ccc(C=O)cc3)ccc21` gave a CC50 of 48 µM.

In data set [1], `O=C(OCc1ccc(B(O)O)cc1)c1cc(C(F)(F)F)cc(C(F)(F)F)c1` showed a CC50 of 49 µM.

With `O=C(O)c1ccc(COC(=O)c2cc(C(F)(F)F)cc(C(F)(F)F)c2)cc1`, the CC50 in data set [1] is over 100 µM.

In data set [1], `CC1=C(/C=C/C(C)=C\C=C\C(C)=C\C=O)C(C)(C)CCC1` [ISO RHODOPSIN] registered a CC50 of 28 µM. Besides, the result in data set [2] was Active. In addition, the Activity entry with HEK293 was “Dose-dependent effect”.

As for `O=Cc1ccc(COC(=O)c2ccc3c(c2)CCCC3)cc1`, the CC50 in data set [1] is over 100 µM.

In turn, `CC1=C(/C=C/C(C)=C/C=C\C(C)=C\C=O)C(C)(C)CCC1` [RHODOPSIN] had a half-maximal cytotoxic concentration (CC50) in data set [1] of 23 µM. Also, the result in data set [2] was Active. Also, the Activity entry in the data set on HEK293 was “Dose-dependent effect”.

`NC(=O)c1ccc(COC(=O)c2cc(C(F)(F)F)cc(C(F)(F)F)c2)cc1` showed a CC50 in data set [1] of over 100 µM.

Turning to `O=Cc1ccc(COC(=O)c2cc(C(F)(F)F)cc(C(F)(F)F)c2)cc1`, the CC50 in data set [1] was over 100 µM.

Take `CC(C)(C)c1cccc(C(=O)OCc2ccc(C=O)cc2)c1`: the midpoint of cytotoxicity in data set [1], the CC50, lay at 73 µM. This counts as double-digit micromolar.

Regarding `CC(C)(C)c1cc(C(=O)OCc2ccc(C=O)cc2)cc(C(C)(C)C)c1`, the CC50 in data set [1] amounted to 34 µM.
